Series [1] has as its target Sodium-dependent dopamine transporter (Homo sapiens, UniProt Q01959). In words: Displacement of [125I]RTI-55 from human DAT receptor expressed in canine kidney cells. Format: cell-based. In outline:
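Competition binding against [¹²⁵I]RTI-55 in canine kidney cells stably transfected with human DAT. Ki in nM, geometric mean ± SD of at least three separate experiments, each run in triplicate.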
In general terms: Loss of bound radioactivity is the signal in a displacement assay; it reports binding, not function.

The nature of series [2]: Lipophilicity, log P at pH 7.4. Format: physicochemical. The following applies: buffer. In outline:
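Radiotracer (~5–10 μCi) in 2 mL 1-octanol plus 2 mL 0.02 M sodium phosphate buffer, pH 7.4. Vortexed 10 min at room temperature, centrifuged 5 min. 0.5 mL of each layer gamma-counted and decay corrected. log P = log(octanol counts/buffer counts), done three times and averaged.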

The species entered for series [3] is Homo sapiens. In words: Selectivity for human NET over human DAT. Summed up: (§1)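 Competition binding in stably transfected cells expressing human transporters: NET vs [3H]nisoxetine and SERT vs [3H]citalopram in HEK-293 cells; DAT vs [125I]RTI-55 in canine kidney cells. Ki as geometric mean of at least three experiments in triplicate; selectivity as ratio of SERT or DAT Ki to NET Ki.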

Series [4] concerns the target Sodium-dependent noradrenaline transporter (Homo sapiens, UniProt P23975). In words: Displacement of [3H]nisoxetine from human NET receptor expressed in HEK293 cells. The format is cell-based.
Series [5] is filed under the species Homo sapiens. Briefly: Selectivity for human NET over human SERT. Summed up: as §1
For series [6], the target named is Sodium-dependent serotonin transporter (Homo sapiens, UniProt P31645). In words: Displacement of [3H]citalopram from human SERT receptor expressed in HEK293 cells. The format is cell-based. Summed up:
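Competition binding against [³H]citalopram in HEK-293 cells stably transfected with human SERT. Ki in nM, geometric mean ± SD of at least three separate experiments, each run in triplicate.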

Sequence of Sodium-dependent dopamine transporter (Q01959 whole entry): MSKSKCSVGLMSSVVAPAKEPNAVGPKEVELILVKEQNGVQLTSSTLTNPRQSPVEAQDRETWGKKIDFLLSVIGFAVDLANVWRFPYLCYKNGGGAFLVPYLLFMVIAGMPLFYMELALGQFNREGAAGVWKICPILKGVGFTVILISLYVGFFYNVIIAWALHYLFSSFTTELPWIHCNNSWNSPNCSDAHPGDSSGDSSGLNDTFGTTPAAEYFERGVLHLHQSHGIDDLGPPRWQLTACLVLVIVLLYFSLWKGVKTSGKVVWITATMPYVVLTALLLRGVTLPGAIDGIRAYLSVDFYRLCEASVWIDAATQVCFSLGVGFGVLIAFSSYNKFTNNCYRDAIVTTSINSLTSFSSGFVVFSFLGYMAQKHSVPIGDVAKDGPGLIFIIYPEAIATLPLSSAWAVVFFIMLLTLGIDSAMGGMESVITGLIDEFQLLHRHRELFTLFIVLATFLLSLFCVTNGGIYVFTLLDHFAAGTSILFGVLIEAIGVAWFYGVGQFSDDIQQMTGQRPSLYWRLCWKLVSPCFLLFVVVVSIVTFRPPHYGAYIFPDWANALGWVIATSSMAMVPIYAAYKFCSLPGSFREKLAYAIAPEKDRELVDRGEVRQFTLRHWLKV
Sequence of Sodium-dependent serotonin transporter (P31645 whole entry): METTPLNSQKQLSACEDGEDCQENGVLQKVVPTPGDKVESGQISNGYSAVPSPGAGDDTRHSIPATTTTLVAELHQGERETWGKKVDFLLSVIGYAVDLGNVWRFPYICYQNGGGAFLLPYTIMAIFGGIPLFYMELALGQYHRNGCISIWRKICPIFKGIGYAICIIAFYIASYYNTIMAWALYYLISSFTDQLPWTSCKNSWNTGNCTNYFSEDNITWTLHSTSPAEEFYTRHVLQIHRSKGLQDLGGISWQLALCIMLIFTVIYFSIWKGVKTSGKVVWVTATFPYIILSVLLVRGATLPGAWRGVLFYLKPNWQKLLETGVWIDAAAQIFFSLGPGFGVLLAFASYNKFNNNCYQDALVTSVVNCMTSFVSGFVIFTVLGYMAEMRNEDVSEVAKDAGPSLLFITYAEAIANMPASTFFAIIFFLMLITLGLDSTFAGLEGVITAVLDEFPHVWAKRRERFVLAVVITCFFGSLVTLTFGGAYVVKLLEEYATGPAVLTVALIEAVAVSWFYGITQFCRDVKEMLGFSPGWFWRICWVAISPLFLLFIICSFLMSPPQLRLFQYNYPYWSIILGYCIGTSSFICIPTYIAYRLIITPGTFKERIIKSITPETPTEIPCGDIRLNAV
Sequence of Sodium-dependent noradrenaline transporter (P23975 whole entry): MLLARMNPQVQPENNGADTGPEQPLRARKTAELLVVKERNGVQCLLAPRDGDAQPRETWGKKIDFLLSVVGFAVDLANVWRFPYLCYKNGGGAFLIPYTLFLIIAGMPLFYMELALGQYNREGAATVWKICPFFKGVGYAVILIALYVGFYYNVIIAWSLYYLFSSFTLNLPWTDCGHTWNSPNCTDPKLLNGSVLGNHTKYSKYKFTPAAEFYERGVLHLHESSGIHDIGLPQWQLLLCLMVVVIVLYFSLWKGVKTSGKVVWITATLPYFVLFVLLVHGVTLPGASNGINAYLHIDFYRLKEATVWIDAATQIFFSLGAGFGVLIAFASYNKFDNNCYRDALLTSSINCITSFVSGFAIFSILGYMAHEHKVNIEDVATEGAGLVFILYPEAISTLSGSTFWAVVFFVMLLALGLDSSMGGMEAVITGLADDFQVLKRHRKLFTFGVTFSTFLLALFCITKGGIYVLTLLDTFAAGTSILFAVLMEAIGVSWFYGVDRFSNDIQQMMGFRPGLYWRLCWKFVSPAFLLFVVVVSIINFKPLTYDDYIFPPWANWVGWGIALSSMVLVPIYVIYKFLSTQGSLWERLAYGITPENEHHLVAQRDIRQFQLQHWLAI

As to `Cc1ccccc1O[C@@H](c1ccccc1)[C@@H]1CNCCO1`, the Ki in series [1] turned out to be 327 nM; in series [4], 1.02 nM; in series [6], 93 nM. In series [2], this molecule displayed a logD of 2.04. The Ratio Ki in the series filed under Homo sapiens [3] was found to be 321; in the series filed under Homo sapiens [5], 92.

The term Ki denotes a measure of affinity in units of concentration, obtained from inhibition or displacement. Lower therefore signals tighter binding. In general, logD refers to lipophilicity at a set pH, counting ionised and neutral species. A lower logD goes with a more hydrophilic compound.

Source of the values: ChEMBL document CHEMBL1139340, “Synthesis, radiosynthesis, and biological evaluation of carbon-11 and fluorine-18 labeled reboxetine analogues: potential positron emission tomography radioligands for in vivo imaging of the norepinephrine transporter” (J Med Chem, 2009).
